{"data": "Published values collected from several papers", "MET M1250T": "Hepatocyte growth factor receptor (MET, Homo sapiens, UniProt P08581, M1250T)", "MET": "Hepatocyte growth factor receptor (MET, Homo sapiens, UniProt P08581)", "MET Y1235D": "Hepatocyte growth factor receptor (MET, Homo sapiens, UniProt P08581, Y1235D)"}
{"SMILES": "COc1ncc2cc3ccccc3nc2c1C#N", "target": "MET M1250T", "observed": "cell-free assay", "method": "competition with immobilised ligand", "tested at": "5 µM", "remaining binding [%]": 100}
{"SMILES": "COc1cnc(Nc2cccc(S(N)(=O)=O)c2)nc1N1CCN(c2ccccc2)C(=O)C1", "target": "MET M1250T", "observed": "binding", "method": "competition with immobilised ligand", "tested at": "1 µM", "remaining binding [%]": 98}
{"SMILES": "O=C(c1ccc(Nc2nccc(-c3cc4ccccc4s3)n2)cc1)N1CCC(N2CCCC2)CC1", "target": "MET", "observed": "binding", "method": "competition with immobilised ligand", "tested at": "1 µM", "remaining binding [%]": 69}
{"SMILES": "CNC(=O)[C@@H]1CC[C@@H](n2c(-c3ccc4cnccc4c3)nc3ccc(C(=O)NCc4cccc(C(N)=O)c4)cc32)C1", "target": "MET Y1235D", "observed": "binding", "method": "competition with immobilised ligand", "tested at": "1 µM", "remaining binding [%]": 92}
{"SMILES": "CC1CCCN1c1nccc(-c2cnn3ncccc23)n1 (stereo not drawn)", "target": "MET Y1235D", "observed": "binding", "tested at": "1 µM", "remaining binding [%]": 100}
{"SMILES": "CO[C@@H](C)c1c(Nc2ccc([C@@H](N(C)C(=O)C3CCS(=O)(=O)CC3)C(F)(F)F)cc2)cnc2cc(Cl)nn12", "target": "MET M1250T", "observed": "cell-free assay", "method": "competition with immobilised ligand", "tested at": "1 µM", "remaining binding [%]": 100}
{"SMILES": "C[C@H]1CCN(c2nccc(-c3cnn4ncccc34)n2)C1", "target": "MET Y1235D", "observed": "binding", "tested at": "1 µM", "remaining binding [%]": 100}
{"SMILES": "CN1CCN(c2ccc(Nc3nccc(-c4ccccc4)n3)cc2C(F)(F)F)CC1", "target": "MET Y1235D", "observed": "binding", "tested at": "10 µM", "remaining binding [%]": 21}
{"SMILES": "O=C(Nc1c[nH]nc1C(=O)NC1CCNCC1)c1cc(F)cc(F)c1", "target": "MET", "observed": "binding", "method": "competition with immobilised ligand", "tested at": "1 µM", "remaining binding [%]": 94}
{"SMILES": "CN(C)c1nccc(-c2cnn3ncccc23)n1", "target": "MET", "observed": "binding", "tested at": "1 µM", "remaining binding [%]": 89}
{"SMILES": "c1cncc(-c2cccc(Nc3nccc(NC4CCCCC4)n3)c2)c1", "target": "MET Y1235D", "observed": "binding", "method": "competition with immobilised ligand", "tested at": "10 µM", "remaining binding [%]": 73}
{"SMILES": "Cc1nc(N2CC[C@@H](O)C2)ncc1-c1cc(C(F)(F)F)cc2[nH]ncc12", "target": "MET", "observed": "cell-free assay", "method": "competition with immobilised ligand", "tested at": "1 µM", "remaining binding [%]": 100}
{"SMILES": "c1cnn2ncc(-c3ccnc(N4CCC45COC5)n3)c2c1", "target": "MET M1250T", "observed": "binding", "tested at": "1 µM", "remaining binding [%]": 41}
{"SMILES": "CN(C)C(=O)Cn1cc(-c2nc([C@@](C)(c3ccc(-c4cnc(N)nc4)cc3)C3CC3)no2)cn1", "target": "MET M1250T", "observed": "cell-free assay", "method": "competition with immobilised ligand", "tested at": "1 µM", "remaining binding [%]": 93}
{"SMILES": "O=C(c1ccc(Nc2ncc(Cl)c(-c3cc4ccccc4s3)n2)cc1)N1CCC(N2CCCC2)CC1", "target": "MET M1250T", "observed": "binding", "method": "competition with immobilised ligand", "tested at": "1 µM", "remaining binding [%]": 31}
{"SMILES": "CCS(=O)(=O)c1cc2cc(C[C@@](O)(CC(C)(C)c3ccc(F)cc3C(N)=O)C(F)(F)F)[nH]c2cn1", "target": "MET", "observed": "cell-free assay", "method": "competition with immobilised ligand", "tested at": "1 µM", "remaining binding [%]": 100}
{"SMILES": "COc1cnc(Nc2cccc(S(N)(=O)=O)c2)nc1N1CCN(c2ccccc2)CC1", "target": "MET M1250T", "observed": "binding", "method": "competition with immobilised ligand", "tested at": "1 µM", "remaining binding [%]": 74}
{"SMILES": "O=C(NCCCN1CCOCC1)c1ccc(Nc2ncc(Cl)c(-c3ccc(Cl)s3)n2)cc1", "target": "MET", "observed": "binding", "method": "competition with immobilised ligand", "tested at": "1 µM", "remaining binding [%]": 37}
{"SMILES": "CCN1CCN(Cc2ccc(C(=O)Nc3ccc(C)c(Oc4ccc5c(c4)CC(=O)N5)c3)cc2C(F)(F)F)CC1", "target": "MET Y1235D", "observed": "binding", "method": "competition with immobilised ligand", "tested at": "1 µM", "remaining binding [%]": 100}
{"SMILES": "Cc1cnc(Nc2ccc(C(=O)N3CCC(N4CCCC4)CC3)cc2)nc1-c1cc2ccccc2s1", "target": "MET Y1235D", "observed": "binding", "method": "competition with immobilised ligand", "tested at": "1 µM", "remaining binding [%]": 72}
{"SMILES": "Cc1c(C(=O)O)cc(-c2ccc(C3CCNCC3)cc2)c2ccc(-c3ccc(C(F)(F)F)cc3)cc12", "target": "MET", "observed": "cell-free assay", "method": "competition with immobilised ligand", "tested at": "1 µM", "remaining binding [%]": 100}
{"SMILES": "O=C(c1ccc(Nc2ncc(Cl)c(-c3ccc(Cl)s3)n2)cc1)N1CCC(N2CCCC2)CC1", "target": "MET", "observed": "binding", "method": "competition with immobilised ligand", "tested at": "1 µM", "remaining binding [%]": 6.9}
{"SMILES": "CCC(=N\\O)/C(C)=C/c1ccc(F)cc1", "target": "MET", "observed": "cell-free assay", "method": "competition with immobilised ligand", "tested at": "1 µM", "remaining binding [%]": 88}
{"SMILES": "CN1CCN(c2ccc(Nc3nccc(-c4cccc([N+](=O)[O-])c4)n3)cc2C(F)(F)F)CC1", "target": "MET Y1235D", "observed": "binding", "tested at": "10 µM", "remaining binding [%]": 27}
{"SMILES": "C[C@@H]1CN(c2ccc3ncc(-c4ccc5[nH]nc(C6CC6)c5c4)n3n2)C[C@H](C)O1", "target": "MET", "observed": "binding", "method": "competition with immobilised ligand", "tested at": "50 nM", "remaining binding [%]": 89}
{"SMILES": "CC(=O)N1CCC(c2ccc(C(=O)NC3=NCCN3)cc2C(F)(F)F)CC1", "target": "MET Y1235D", "observed": "cell-free assay", "method": "competition with immobilised ligand", "tested at": "1 µM", "remaining binding [%]": 100}
{"SMILES": "FC(F)(F)Oc1cccc(-c2cnc3ccc(-c4ccncc4)nn23)c1", "target": "MET", "observed": "cell-free assay", "method": "competition with immobilised ligand", "tested at": "5 µM", "remaining binding [%]": 63}
{"SMILES": "CN(C)c1nccc(-c2cnc3ncccn23)n1", "target": "MET Y1235D", "observed": "binding", "tested at": "1 µM", "remaining binding [%]": 76}
{"SMILES": "CC(C)(C)c1ccc(-c2nc(CBr)nn2-c2cccc(O)c2)cc1", "target": "MET", "observed": "cell-free assay", "method": "competition with immobilised ligand", "tested at": "10 µM", "remaining binding [%]": 83}
{"SMILES": "O=C(NCC1CCOCC1)c1n[nH]cc1NC(=O)c1c(F)cccc1F", "target": "MET M1250T", "observed": "binding", "method": "competition with immobilised ligand", "tested at": "1 µM", "remaining binding [%]": 90}
{"SMILES": "N#Cc1ccccc1CSc1nnc2c(n1)[nH]c1ccccc12", "target": "MET", "observed": "binding", "method": "competition with immobilised ligand", "tested at": "10 µM", "remaining binding [%]": 87}
{"SMILES": "C[C@H](c1ccc(F)cc1)N(Cc1cccc(C(=O)O)c1)C(=O)c1cnc2ccccc2c1", "target": "MET M1250T", "observed": "cell-free assay", "method": "competition with immobilised ligand", "tested at": "1 µM", "remaining binding [%]": 93}
{"SMILES": "COc1ccnn2ncc(-c3ccnc(N(C)C)n3)c12", "target": "MET Y1235D", "observed": "binding", "tested at": "1 µM", "remaining binding [%]": 94}
{"SMILES": "Nc1ncc2c(n1)-c1c([nH]c3ccc(C#CC4CC4)cc13)CCCC2", "target": "MET Y1235D", "observed": "binding", "method": "competition with immobilised ligand", "tested at": "1 µM", "remaining binding [%]": 92}
{"SMILES": "O=C(NCCCN1CCOCC1)c1ccc(Nc2nccc(-c3cc4ccccc4s3)n2)cc1", "target": "MET Y1235D", "observed": "binding", "method": "competition with immobilised ligand", "tested at": "1 µM", "remaining binding [%]": 100}
{"SMILES": "CN(c1nccc(-c2cnn3ncccc23)n1)C1CC1", "target": "MET M1250T", "observed": "binding", "tested at": "1 µM", "remaining binding [%]": 100}
